Results taken from ChEMBL document CHEMBL3745686 (Eur J Med Chem, 2016).
Each block holds one molecule with its values, some of them ahead of it. Active and inactive are the calls of the source. The calls are words filed in the database; no cut-off is given here.

What was measured:
[1] = test system: Plasma; assay: Drug level in rat plasma treated with P'1,P'4-di-(2 methylthio-5'-adenosine) P'1,P'4-dithio-P'2,P'3-chloromethylenetetraphosphate, sodium salt at 50 uM after 77 hrs by HPLC analysis; assay type: ADME, cell-free
Summary of the method: (§1)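 Frozen pooled heparinised rat or human plasma, thawed and warmed 5 min at 37 °C, spiked to 50 μM final compound (from 10 mM saline stock), held at 37 °C up to 77 h; heat-denatured plasma as chemical control; aliquots quenched with MeCN, ultrafiltered, dried, redissolved in pH 8.5 phosphate/EDTA; isocratic RP-HPLC, 273 nm; metabolites confirmed by reference compounds and LCMS; peak areas internally normalised.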

[2] = test system: Plasma; assay: Drug level in human plasma treated with P'1,P'4-di-(2 methylthio-5'-adenosine) P'1,P'4-dithio-P'2,P'3-chloromethylenetetraphosphate, sodium salt at 50 uM after 77 hrs by HPLC analysis; assay type: ADME, cell-free
Summary of the method: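 Pooled heparinized human plasma, prewarmed 5 min at 37 °C, was spiked to 50 μM final from a saline stock and incubated at 37 °C. Aliquots were MeCN-precipitated, ultrafiltered (10K), dried, reconstituted in phosphate/EDTA pH 8.5, and run on C18 HPLC (isocratic 20% methanol, 50 mM phosphate pH 8.4, 10 mM EDTA, UV 273 nm). Diastereomer peak areas were internally normalized, with heat-denatured plasma and blank controls.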

[3] = Anti-aggregatory activity in human platelet rich plasma assessed as inhibition of 20 uM ADP-induced platelet aggregation preincubated for 15 mins by optical aggregometric analysis; assay type: functional, cell-free
[4] = test system: Plasma; assay: Drug metabolism in human plasma assessed as MeSAdo formation at 50 uM after 77 hrs by HPLC analysis; assay type: ADME, cell-free; summary of the method: as §1
[5] = test system: Plasma; assay: Drug metabolism in rat plasma assessed as MeSAdo formation at 50 uM after 77 hrs by HPLC analysis; assay type: ADME, cell-free; summary of the method: as §1
[6] = test system: Platelet; assay: Anti-aggregatory activity in ADP-induced human platelet rich plasma assessed as P-selectin expression at 10 nM preincubated for 30 mins followed by 100 fold dilution by fluorescence assay; assay type: functional
Summary of the method: (§2)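 Human PRP from aspirin/NSAID-free donors in 3.2% citrate; platelets pre-incubated 30 min with 10 nM compound, then diluted 100-fold in platelet-poor plasma with or without 10 nM compound, stimulated with ADP; surface activated GPIIb-IIIa and P-selectin read as mean fluorescence intensity; means ± SEM of 3 experiments.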

[7] = test system: Plasma; assay: Half life in rat plasma at 50 uM measured at 1 to 4 hrs; assay type: ADME, cell-free
[8] = Anti-aggregatory activity in human platelet rich plasma assessed as inhibition of 20 uM ADP-induced platelet surface activated GP2b-3a expression by fluorescence assay; assay type: functional, cell-free
[9] = test system: Plasma; assay: Metabolic stability in fresh rat plasma assessed as compound degradation at 50 uM after 24 hrs by HPLC analysis; assay type: ADME, cell-free
[10] = test system: Platelet; assay: Anti-aggregatory activity in ADP-induced human platelet rich plasma assessed as platelet surface activated GP2b-3a expression at 10 nM preincubated for 30 mins followed by 100 fold dilution by fluorescence assay; assay type: functional; summary of the method: as §2
[11] = test system: Plasma; assay: Metabolic stability in rat plasma assessed as first order elimination rate constant at 50 uM measured at 1 to 4 hrs; assay type: ADME, cell-free
[12] = Chemical stability in heat denaturated plasma (unknown origin); assay type: ADME, cell-free; summary of the method: as §1
[13] = test system: Plasma; assay: Half life in human plasma at 50 uM measured at 1 to 4 hrs; assay type: ADME, cell-free
[14] = test system: Plasma; assay: Drugmetabolism in human plasma assessed as MeSAMP(S) formation at 50 uM after 77 hrs by HPLC analysis; assay type: ADME, cell-free; summary of the method: as §1
[15] = Anti-aggregatory activity in human platelet rich plasma assessed as inhibition of 20 uM ADP-induced P-selectin expression by fluorescence assay; assay type: functional, cell-free
[16] = Anti-aggregatory activity in human platelet rich plasma assessed as inhibition of 20 uM ADP-induced platelet aggregation by optical aggregometric analysis; assay type: functional, cell-free
[17] = biological target: T1, P2Y purinoceptor 12 (Homo sapiens, UniProt Q9H244); assay: Antagonist activity at human platelet P2Y12 receptor assessed as inhibition of ADP-mediated decrease in intra-platelet phosphorylated VASP by flow cytometric analysis
[18] = test system: Plasma; assay: Drug metabolism in rat plasma assessed as MeSAMP(S) formation at 50 uM after 77 hrs by HPLC analysis; assay type: ADME, cell-free; summary of the method: as §1
[19] = biological target: T2, P2Y purinoceptor 1 (Homo sapiens, UniProt P47900); assay: Antagonist activity at human platelet P2Y1 receptor assessed as inhibition of ADP-induced increase in cytosolic calcium level by FLUO-4 staining based flow cytometric analysis; assay type: functional
Summary of the method: (§3)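 Stimulus was extracellular Ca2+ uptake on 1 μM test compound (P2X1, scaled to 20 μM β,γ-CH2-ATP as 100%, selective P2Y1 inhibitor control), or 3 μM ADP (P2Y1 antagonism; omitted for agonism).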

[20] = test system: Plasma; assay: Metabolic stability in human plasma assessed as first order elimination rate constant at 50 uM measured at 1 to 4 hrs; assay type: ADME, cell-free
[21] = test system: Platelet; assay: Ratio of IC50 for inhibition of 20 uM ADP-induced human platelet aggregation for inhibition of 20 uM ADP-induced human platelet aggregation preincubated for 15 mins; assay type: functional
[22] = biological target: T1, P2Y purinoceptor 12; assay: Agonist activity at human platelet P2Y12 receptor assessed as decrease in intra-platelet phosphorylated VASP by flow cytometric analysis
[23] = biological target: T2, P2Y purinoceptor 1; assay: Agonist activity at human platelet P2Y1 receptor assessed as increase in cytosolic calcium level by FLUO-4 staining based flow cytometric analysis; assay type: functional; summary of the method: as §3
[24] = biological target: T3, P2X purinoceptor 1 (Homo sapiens) (UniProt P51575); assay: Agonist activity at human platelet P2X1 receptor assessed as increase in cytosolic calcium level at 1 uM by […] staining based flow cytometric analysis relative to beta,gamma-CH2-ATP; summary of the method: as §3
T3 sequence (whole entry): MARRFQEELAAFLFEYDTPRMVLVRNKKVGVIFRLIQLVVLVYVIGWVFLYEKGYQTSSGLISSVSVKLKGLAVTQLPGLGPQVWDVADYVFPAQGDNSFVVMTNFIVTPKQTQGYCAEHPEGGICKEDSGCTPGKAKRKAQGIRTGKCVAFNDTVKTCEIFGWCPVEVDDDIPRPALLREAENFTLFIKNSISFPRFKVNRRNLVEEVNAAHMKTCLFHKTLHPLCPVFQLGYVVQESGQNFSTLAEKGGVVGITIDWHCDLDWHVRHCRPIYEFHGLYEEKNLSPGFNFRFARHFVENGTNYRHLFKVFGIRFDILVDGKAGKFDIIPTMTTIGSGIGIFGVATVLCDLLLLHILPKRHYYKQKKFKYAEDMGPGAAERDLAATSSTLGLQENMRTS

[25] = test system: Platelet; assay: Anti-aggregatory activity in human platelet rich plasma assessed as inhibition of ADP-induced platelet shape change; assay type: functional, cell-free
[26] = biological target: P2Y purinoceptor 2 (Homo sapiens) (UniProt P41231); assay: Effect on human P2Y2 receptor
[27] = biological target: P2Y purinoceptor 4 (Homo sapiens) (UniProt P51582); assay: Effect on human P2Y4 receptor
[28] = test system: Platelet; assay: Anti-aggregatory activity in human platelet rich plasma assessed as inhibition of ADP-induced primary and secondary platelet aggregation preincubated for 15 mins followed by ADP addition and 10 secs shaking measured every 27 secs with 10 secs shaking by 96-well microplate method; assay type: functional, cell-free
Summary of the method: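 PRP incubated with compound 15 min at 37 °C, aggregation started with 5 μM ADP and 10 s shaking; absorbance at 580 nm read every 27 s with 10 s shaking between reads; 100% set by platelet-poor plasma, 0% by PRP.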

[29] = test system: Platelet; assay: Anti-aggregatory activity in human platelet rich plasma assessed as inhibition of 20 uM ADP-induced platelet aggregation at 25 nM preincubated for 15 mins followed by ADP addition measured every 11 secs for 6 mins by 96-well microplate method; assay type: functional, cell-free
[30] = test system: Platelet; assay: Anti-aggregatory activity in human platelet rich plasma assessed as inhibition of 20 uM ADP-induced platelet aggregation at 100 nM preincubated for 15 mins followed by ADP addition measured every 11 secs for 6 mins by 96-well microplate method; assay type: functional, cell-free
[31] = biological target: P2Y purinoceptor 6 (Homo sapiens) (UniProt Q15077); assay: Effect on human P2Y6 receptor
[32] = Half life in human plasma at 0.7 uM; assay type: ADME, cell-free
[33] = Half life in rat plasma; assay type: ADME, cell-free

T1 sequence (Q9H244 whole entry): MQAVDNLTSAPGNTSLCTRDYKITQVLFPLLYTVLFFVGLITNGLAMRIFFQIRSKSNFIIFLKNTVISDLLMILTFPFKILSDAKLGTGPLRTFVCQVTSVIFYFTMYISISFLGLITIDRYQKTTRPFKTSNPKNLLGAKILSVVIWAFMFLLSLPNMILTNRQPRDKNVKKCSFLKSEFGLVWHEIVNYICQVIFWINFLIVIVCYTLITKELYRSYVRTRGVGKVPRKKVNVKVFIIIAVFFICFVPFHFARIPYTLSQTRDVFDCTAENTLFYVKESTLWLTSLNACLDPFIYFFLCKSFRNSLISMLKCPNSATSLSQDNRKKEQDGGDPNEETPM
T2 sequence (P47900 whole entry): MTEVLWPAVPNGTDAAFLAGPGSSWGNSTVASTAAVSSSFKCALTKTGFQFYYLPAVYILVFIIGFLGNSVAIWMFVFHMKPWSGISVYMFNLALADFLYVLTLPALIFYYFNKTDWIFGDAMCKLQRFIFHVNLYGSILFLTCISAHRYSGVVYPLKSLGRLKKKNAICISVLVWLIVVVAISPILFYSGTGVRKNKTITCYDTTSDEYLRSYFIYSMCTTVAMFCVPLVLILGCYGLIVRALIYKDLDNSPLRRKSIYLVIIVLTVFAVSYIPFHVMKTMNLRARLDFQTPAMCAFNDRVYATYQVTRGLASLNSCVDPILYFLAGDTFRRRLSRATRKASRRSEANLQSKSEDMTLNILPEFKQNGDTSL
P2Y purinoceptor 4 (Homo sapiens), sequence (P51582 whole entry): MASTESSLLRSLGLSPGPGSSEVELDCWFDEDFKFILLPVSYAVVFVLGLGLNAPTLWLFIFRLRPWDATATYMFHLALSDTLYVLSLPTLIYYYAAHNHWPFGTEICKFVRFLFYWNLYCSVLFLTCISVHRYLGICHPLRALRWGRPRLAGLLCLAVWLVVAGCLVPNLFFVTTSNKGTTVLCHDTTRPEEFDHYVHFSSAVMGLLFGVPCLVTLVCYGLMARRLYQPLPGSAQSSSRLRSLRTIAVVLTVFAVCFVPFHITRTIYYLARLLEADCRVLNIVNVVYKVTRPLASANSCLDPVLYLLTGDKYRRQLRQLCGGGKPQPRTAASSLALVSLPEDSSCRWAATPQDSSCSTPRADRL
P2Y purinoceptor 6 (Homo sapiens), sequence (Q15077 whole entry): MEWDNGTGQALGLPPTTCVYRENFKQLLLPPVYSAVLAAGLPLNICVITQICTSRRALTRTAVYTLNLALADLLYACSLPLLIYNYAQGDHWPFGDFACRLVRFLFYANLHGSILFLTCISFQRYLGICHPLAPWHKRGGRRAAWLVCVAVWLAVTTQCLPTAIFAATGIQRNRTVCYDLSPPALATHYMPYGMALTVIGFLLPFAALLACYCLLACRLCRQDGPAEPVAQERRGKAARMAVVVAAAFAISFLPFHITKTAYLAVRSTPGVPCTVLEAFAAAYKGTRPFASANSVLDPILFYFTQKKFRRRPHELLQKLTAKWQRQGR
P2Y purinoceptor 2 (Homo sapiens), sequence (P41231 whole entry): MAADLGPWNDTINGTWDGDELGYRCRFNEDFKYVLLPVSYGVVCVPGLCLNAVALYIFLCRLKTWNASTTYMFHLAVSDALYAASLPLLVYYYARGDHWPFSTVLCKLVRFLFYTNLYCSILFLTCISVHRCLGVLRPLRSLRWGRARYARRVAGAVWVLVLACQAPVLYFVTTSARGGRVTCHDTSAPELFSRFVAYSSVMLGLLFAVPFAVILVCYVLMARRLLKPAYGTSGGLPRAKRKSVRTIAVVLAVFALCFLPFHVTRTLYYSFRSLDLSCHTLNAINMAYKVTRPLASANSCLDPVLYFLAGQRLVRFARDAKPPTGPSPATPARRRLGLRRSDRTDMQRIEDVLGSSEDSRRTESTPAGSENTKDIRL

Drug metabolism [1]: metabolite_detected
Drug metabolism [2]: metabolite_detected
Structure (SMILES): CSc1nc(N)c2ncn([C@@H]3O[C@H](CO)[C@@H](O)[C@H]3O)c2n1

Structure (SMILES): CSc1nc(N)c2ncn([C@@H]3O[C@H](COP(=O)([S-])OP(=O)([O-])C(Cl)P(=O)([O-])OP(=O)([S-])OC[C@H]4O[C@@H](n5cnc6c(N)nc(SC)nc65)[C@H](O)[C@@H]4O)[C@@H](O)[C@H]3O)c2n1.[Na+].[Na+].[Na+].[Na+] (mixture of isomers)
IC50 [3]: 63.6 nM
Drug metabolism [4]: metabolite_detected
Drug metabolism [5]: metabolite_detected
Activity [6]: 80%
t1/2 [7]: 4.73 h
IC50 [8]: 1.1 nM
Stability [9]: Stable
Activity [10]: 80%
Kel [11]: 0.147 h⁻¹
Stability [12]: Stable
t1/2 [13]: 31.3 h
Stability [14]: Stable
IC50 [15]: 0.6 nM
IC50 [16]: 2560 nM
IC50 [17]: 220 nM
Drug metabolism [18]: metabolite_detected
IC50 [19]: 2.15 µM
Kel [20]: 0.0221 h⁻¹
Ratio IC50 [21]: 50

IC50 [3]: 54.3 nM
Activity [22]: inactive
Activity [23]: inactive
IC50 [16]: 3320 nM
IC50 [17]: 140 nM
IC50 [19]: 9.6 µM
Activity [24]: 23.8%
Structure (SMILES): CCSc1nc(N)c2ncn([C@@H]3O[C@H](COP(=O)([S-])OP(=O)([O-])C(Cl)P(=O)([O-])OP(=O)([S-])OC[C@H]4O[C@@H](n5cnc6c(N)nc(SCC)nc65)[C@H](O)[C@@H]4O)[C@@H](O)[C@H]3O)c2n1.[Na+].[Na+].[Na+].[Na+] (mixture of isomers)
inhibition [25]: Active
Ratio IC50 [21]: 50

Structure (SMILES): CSc1nc(N)c2ncn([C@@H]3O[C@H](COP(=O)(S)OP(=O)(O)C(Cl)P(=O)(O)OP(=O)(S)OC[C@H]4O[C@@H](n5cnc6c(N)nc(SC)nc65)[C@H](O)[C@@H]4O)[C@@H](O)[C@H]3O)c2n1 (mixture of isomers)
Activity [26]: inactive
Activity [22]: inactive
Activity [27]: inactive
inhibition [28]: Dose-dependent effect
inhibition [29]: Active
inhibition [30]: Active
Activity [23]: inactive
Activity [24]: 0.24%
Activity [31]: inactive
inhibition [25]: Active

half-life at 0.7 µM [32]: 2 min
half-life [33]: 2.99 min
Activity [24]: 198%
Structure (SMILES): Nc1ncnc2c1ncn2[C@@H]1O[C@H](COP(=O)(O)OP(=O)(O)OP(=O)(O)OP(=O)(O)OC[C@H]2O[C@@H](n3cnc4c(N)ncnc43)[C@H](O)[C@@H]2O)[C@@H](O)[C@H]1O [DIADENOSINE TETRAPHOSPHATE]
